Results as given in PubChem BioAssay.
Active and inactive are the calls of the source.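 How the source made its calls, unless noted: active means NADPH fluorescence slope more negative than the mean of all samples by about 3 SD, 99.7% confidence; inactive means the rest.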

Key:
[1] = inhibitors of TNFa-induced NFkB p65 translocation, primary screen, imaging, HUVEC, MLSMR starter and 10KST1 sets (AID 438;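 active means inhibition above 20% together with a positive visual image hit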;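 further: compound added about 3h40 before a 20 min TNFalpha stimulation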;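 on inhibition: signal is the nuclear over cytoplasmic p65 intensity ratio per well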); settings: HUVEC TNFa-induced p65 nuclear translocation; cell count: measured here: nuclei count (cytotoxicity indicator), at 2.08 µM; inhibition: at 2 µM, stronger effect = higher value, 0% TNFa-plus-vehicle, 100% no-TNFa wells
[2] = inhibitors of mutant huntingtin aggregation, primary screen, imaging, exon1htt(103Q)mCFP cells, high-content imaging (AID 483;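 active means visual image review flags a hit and inhibition of aggregation exceeds 20%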;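 further: compound exposure lasted 3 days before fixation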;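 on nuclei count: percent of the per-plate median nuclei count of sample wells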); settings: exon1htt(103Q)mCFP cell line, aggregate imaging, at 2 µM; inhibition of aggregation: stronger effect = higher value; nuclei count: measured here: cell count, toxicity
[3] = inhibitors of E-selectin induction by TNFa, primary screen, imaging, HUVEC, immunofluorescence, MLSMR starter and 10KST1 sets (AID 487;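 active means visually confirmed hit in the image check and inhibition above 20%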;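 on inhibition: signal is fraction of cell area covered by stained E-selectin grains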;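 on nuclei count: 100% = median nuclei count of all wells on the same plate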); settings: HUVEC TNFalpha-induced E-selectin immunofluorescence imaging, at 2 µM; inhibition: stronger effect = higher value; nuclei count: measured here: cell number, toxicity
[4] = target: Voltage-gated potassium channel subunit beta-2 (Rattus norvegicus) (UniProt P62483); experiment: KvBeta enzyme negative modulators, primary screen, biochemical, NADPH fluorescence (AID 622;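 active means fluorescence slope higher than the sample average by over 3 SD, cut at about -0.22 in these data, passing the limit was not always enough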;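 further: slope of raw intensity against log time taken from 70 to 1610 s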); settings: recombinant KvBeta, 4-cyanobenzaldehyde reduction, at 10 µM, stronger effect = higher value
[5] = target: Voltage-gated potassium channel subunit beta-2 (Rattus norvegicus) (UniProt P62483); experiment: KvBeta positive modulators, primary screen, biochemical, NADPH fluorescence (AID 623); settings: Recombinant KvBeta, NADPH fluorescence decrease slope, 10 min; at 10 µM; stronger effect = lower value;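 further: fluorescence intensity change per second fitted from 20 to 320 s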
[6] = target: Muscarinic acetylcholine receptor M4 (Homo sapiens) (UniProt P08173); experiment: compounds altering M4/GIRK thallium flux, either direction, primary screen, M4 allosteric agonist project, cell-based, HEK293 M4/GIRK, BTC-AM (AID 625;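 active means fluorescence slope after compound addition differing from the mean of all tested samples at 99.7% confidence, mostly higher but some lower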;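 further: thallium influx through GIRK channels coupled to M4 in HEK293 cells with BTC-AM dye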); settings: at 10 µM, actives lie on both sides
Summary of the method: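 assay system = HEK293 cells with M4 receptor and GIRK channels | medium = pH 7.3 thallium assay buffer | doses = 10 µM final, single point | timing = cells overnight at 37 °C, BTC-AM loading 1 h, reads 2 min total | signal = BTC-AM fluorescence, 1 Hz kinetic reads | read-out = post-addition slope, 15–24 s, of baseline-normalized fluorescence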

[7] = inhibitors of Sendai virus-induced IRF3 signaling, primary screen, TLR/RLR signaling modifier project, cell-based, Sendai virus stimulus, luciferase, 10K MLSCN set (AID 602276;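 active means inhibition at or above 50% at 10 µM; inactive means inhibition below 50%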;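 further: firefly luciferase from ISG56 promoter only with Renilla not read in this screen; 0% = Sendai virus plus DMSO and 100% = medium plus DMSO without virus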); settings: HEK293 RL24 IRF3 luciferase reporter, at 10 µM, stronger effect = higher value
[8] = inhibitors of poly I:C-induced TLR3 signaling, primary screen, cell-based, poly I:C stimulus, luciferase, 10K MLSCN set (AID 602277;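 active means inhibition of the reporter signal at or above 50%; inactive means inhibition below 50%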); settings: HEK293-TLR3 RL24 IRF3 luciferase reporter, at 10 µM, stronger effect = higher value
[9] = target: Alpha-2C adrenergic receptor (Homo sapiens) (UniProt P18825); experiment: modulators of alpha2C/GIRK thallium flux, primary screen, cell-based, HEK293 alpha2C/GIRK1/2 (AID 624;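 active means fluorescence slope after compound addition differing from the mean of all screened samples at 99.7% confidence, in either direction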;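 further: slope of fluorescence ratio to pre-addition baseline per second over 15 to 24 s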); settings: thallium flux BTC fluorescence, at 10 µM, actives lie on both sides
Chain of Alpha-2C adrenergic receptor (Homo sapiens) (P18825 whole entry, looked up): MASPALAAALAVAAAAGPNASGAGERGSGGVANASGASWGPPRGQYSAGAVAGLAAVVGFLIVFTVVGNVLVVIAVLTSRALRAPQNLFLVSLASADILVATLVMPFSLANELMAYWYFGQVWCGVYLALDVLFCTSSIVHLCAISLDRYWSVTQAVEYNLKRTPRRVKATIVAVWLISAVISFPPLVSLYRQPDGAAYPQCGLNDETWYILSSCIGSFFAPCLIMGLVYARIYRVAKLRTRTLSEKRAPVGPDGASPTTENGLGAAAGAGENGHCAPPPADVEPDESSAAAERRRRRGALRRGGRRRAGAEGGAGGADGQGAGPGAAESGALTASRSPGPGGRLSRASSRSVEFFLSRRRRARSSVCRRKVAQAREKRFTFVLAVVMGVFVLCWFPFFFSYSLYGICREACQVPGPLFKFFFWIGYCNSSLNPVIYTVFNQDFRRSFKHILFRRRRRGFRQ

Chain of Muscarinic acetylcholine receptor M4 (Homo sapiens) (P08173 whole entry, looked up): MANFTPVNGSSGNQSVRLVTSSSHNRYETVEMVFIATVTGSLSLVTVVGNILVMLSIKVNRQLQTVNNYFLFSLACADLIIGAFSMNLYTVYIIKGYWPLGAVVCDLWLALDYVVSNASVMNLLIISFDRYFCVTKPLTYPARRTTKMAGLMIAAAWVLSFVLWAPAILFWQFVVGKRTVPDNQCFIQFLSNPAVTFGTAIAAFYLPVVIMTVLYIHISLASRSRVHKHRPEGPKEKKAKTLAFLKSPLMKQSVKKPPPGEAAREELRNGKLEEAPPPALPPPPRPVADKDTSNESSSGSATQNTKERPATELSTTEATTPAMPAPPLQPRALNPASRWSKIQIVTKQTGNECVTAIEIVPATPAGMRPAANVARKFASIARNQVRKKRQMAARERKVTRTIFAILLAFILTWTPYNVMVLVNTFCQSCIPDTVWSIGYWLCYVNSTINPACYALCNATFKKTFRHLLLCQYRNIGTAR
Chain of Voltage-gated potassium channel subunit beta-2 (Rattus norvegicus) (P62483 whole entry, looked up): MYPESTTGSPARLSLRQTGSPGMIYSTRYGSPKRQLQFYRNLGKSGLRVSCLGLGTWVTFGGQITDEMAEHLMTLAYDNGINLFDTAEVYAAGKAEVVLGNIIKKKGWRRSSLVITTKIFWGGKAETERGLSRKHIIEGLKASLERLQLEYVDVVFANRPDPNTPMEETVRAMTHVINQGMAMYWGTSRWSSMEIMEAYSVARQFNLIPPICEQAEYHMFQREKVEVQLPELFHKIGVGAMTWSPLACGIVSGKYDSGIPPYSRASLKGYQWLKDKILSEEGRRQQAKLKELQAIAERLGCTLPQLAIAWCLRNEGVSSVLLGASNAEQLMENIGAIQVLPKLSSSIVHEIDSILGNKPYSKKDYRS

Structure (SMILES) | cell count [1] | inhibition [1] | inhibition of aggregation [2] | nuclei count [2] [%] | inhibition [3] | nuclei count [3] [%] | fluorescence slope [4] | NADPH fluorescence slope [5] | fluorescence slope [6] | inhibition [7] | inhibition [8] | slope [9]
Cc1ccc(C)c(-c2nc3cc(N)ccc3o2)c1 | 407 | 12.5% (inactive) | 20.6% (inactive) | 97.9 | -435% (inactive) | 124 | -0.0313 (active) | -3e-06 (inactive) | 0.00545 (inactive) | 4.93% (inactive) | 1.69% (inactive) | 
CC(O)c1nc2ccccc2n1C1CCCCC1 (stereo not given) | 631 | -19.6% (inactive) | -4.7% (inactive) | 99.7 | -16.4% (inactive) | 111 | -0.585 (inactive) | 4.8e-06 (inactive) | 0.00511 (inactive) | 20.2% (inactive) | 24.7% (inactive) | 
C[C@H](NC(=O)OC(C)(C)C)C(=O)NCC1CCC(C(=O)O)CC1 (stereo not given in full) | 376 | -1.1% (inactive) | 4% (inactive) | 103 | -23.6% (inactive) | 101 | -0.536 (inactive) | 1.9e-05 (inactive) | 0.00501 (inactive) | 16.6% (inactive) | 21.3% (inactive) | 
Cc1nc2cc(CO)ccc2n1C | 425 | 4.7% (inactive) | 1% (inactive) | 92.7 | -12.6% (inactive) | 108 | -0.589 (inactive) | -3.5e-05 (inactive) | 0.00622 (inactive) | 2.69% (inactive) | 14.4% (inactive) | 
Cc1ccc(CNC(=O)c2coc(=O)c3ccccc23)o1 | 581 | 0.6% (inactive) | 4.6% (inactive) | 102 | 58.5% (inactive) | 55.6 | -0.445 (inactive) | -0.000402 (inactive) | 0.00482 (inactive) |  | 98.4% (active) | 
CN(C)/C=C(\C#N)c1nc2ccccc2[nH]1 | 468 | 11.9% (inactive) | -17.2% (inactive) | 67.1 | -7.3% (inactive) | 112 | -0.532 (inactive) | -3.9e-05 (inactive) | 0.00457 (inactive) | -21.4% (inactive) | -44.6% (inactive) | 
Cc1cc2cc(CNC(=O)c3ccc4c(c3)OCO4)ccc2[nH]1 | 442 | 2.9% (inactive) | 0.1% (inactive) | 106 |  | 150 | -0.503 (inactive) | -1.1e-05 (inactive) |  | -10.5% (inactive) | -25.2% (inactive) | 0.00502 (inactive)
COc1cccc(C(=O)Nc2ccc(NC(=O)C(C)(C)C)cn2)c1 | 444 | 9.8% (inactive) | -12.7% (inactive) | 120 |  | 135 | -0.571 (inactive) | -9.6e-06 (inactive) | 0.00623 (inactive) | 36% (inactive) | 21.1% (inactive) | 
Cc1ccc(Cn2nnc3c(=O)[nH]c(C4CCN(S(=O)(=O)c5ccc(F)cc5)CC4)nc32)cc1 | 436 | 9.4% (inactive) | 11.5% (inactive) | 107 |  | 153 | -0.584 (inactive) | 1.2e-05 (inactive) | 0.00687 (inactive) | 0.788% (inactive) | -11.3% (inactive) | 
CC(=O)Nc1ccc(NC(=O)c2ccccc2N(C)S(C)(=O)=O)cc1 | 408 | 0.5% (inactive) | -2.3% (inactive) | 111 | -46.3% (inactive) | 94.4 | -0.462 (inactive) | -5.4e-05 (inactive) | 0.00563 (inactive) | 11.7% (inactive) | 10.8% (inactive) | 
O=C(Nc1ccc2c(c1)OCO2)c1nn(-c2ccccc2)c(=O)c2ccccc12 | 417 | 7.1% (inactive) | -7.3% (inactive) | 93.9 |  | 150 | -0.621 (inactive) | 2e-05 (inactive) |  | 13.5% (inactive) | 11.4% (inactive) | 0.00664 (inactive)
Cc1ccc(NC(=O)CS(=O)CC(=O)NCC2CCCO2)cc1 (stereo not given) | 515 | 7.1% (inactive) | 17.5% (inactive) | 100 | -38.7% (inactive) | 117 | -0.309 (inactive) | 1.2e-05 (inactive) | 0.00727 (inactive) | -20.7% (inactive) | -6.01% (inactive) | 
C=CCn1c(Cc2csc(N)n2)nnc1SCC(=O)OCC | 313 | -3.5% (inactive) | 18.2% (inactive) | 86.3 | 25.2% (inactive) | 77.4 | -0.48 (inactive) | -2.5e-05 (inactive) | 0.00546 (inactive) | 4.87% (inactive) | 10% (inactive) | 
COc1ccccc1N1CCN(C(=O)CCNS(=O)(=O)c2ccc3c(c2)CCC(=O)N3)CC1 | 556 | -18.8% (inactive) | -1.4% (inactive) | 123 | -31.1% (inactive) | 102 | -0.39 (inactive) | -1.7e-05 (inactive) | 0.00579 (inactive) | 5.92% (inactive) | 13.8% (inactive) | 
CN(C)C(CNc1nnnn1-c1ccccc1)c1ccco1 (stereo not given) | 632 | -7.3% (inactive) | -11.4% (inactive) | 96 | -23.9% (inactive) | 116 | -0.584 (inactive) | 4.2e-06 (inactive) | 0.00677 (inactive) | 8.59% (inactive) | 19.2% (inactive) | 
